Test results: ChEMBL document CHEMBL1255303, “In vitro and in vivo antifungal activities of T-2307, a novel arylamidine” (2008)
Converted amounts (≈) assume the structure as drawn. The source made the active and inactive calls. The calls are words filed in the database; no cut-off is given here. Starred links: 1 amine or outer side, 2 acyl side, 3 side chain; linkers in the order of their positions; H or OH if unused. Positions of bridges follow the written chain, without caps; N, C: chain ends. Non-standard residues stand in square brackets, D forms with d. Residues, ends and D or L forms follow the SMILES beside them. *: point of attachment. hTyr(3S-OH,4S-OH,3'-OSO3H) = N[C@H](C(=O)O)[C@H](O)[C@@H](O)c1ccc(O)c(OS(=O)(=O)O)c1; Orn(4R-OH,5R-OH) = O=C([C@H](C[C@@H](O)[C@@H](O)N[*:3])N[*:1])[*:2]; Pro(3S-OH,4S-Me) = C[C@H]1CN[C@H](C(=O)O)[C@H]1O; X1 = CCCCCOc1ccc(-c2cc(-c3ccc(C(=O)*)cc3)no2)cc1; Gln(3R-OH) = NC(=O)C[C@@H](O)[C@H](N)C(=O)O; Hyp = O=C(O)[C@@H]1C[C@@H](O)CN1

Legend:
[1] = system: Fusarium solani; assay: Antifungal activity against Fusarium solani IFO 31093 after 48 hrs by broth microdilution method; assay type: functional; settings: IFO 31093, 48 h
How it was run: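 CLSI M27-A2 (yeasts) / M38-A (moulds) broth microdilution in RPMI 1640 buffered to pH 7.0 with 0.165 M MOPS. Malassezia furfur got the same medium supplemented with glucose, bile salts, glycerol, glycerol monostearate and Tween 20. Final inoculum 0.65 × 10^3–2.5 × 10^3 CFU/ml for yeasts and 0.87 × 10^4–3.8 × 10^4 CFU/ml for filamentous fungi. Incubation at 35°C except M. racemosus and F. solani, which were held at 30°C.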

[2] = system: Candida albicans; assay: Antifungal activity against Candida albicans TIMM 1623 infected ICR mouse assessed as delay in mortality of mouse at 0.1 mg/kg after 6 days; assay type: functional, organism-based; design: dose 0.1 mg/kg
How it was run: (§1)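 Male ICR mice, 4 weeks old and SPF, were made neutropenic with intraperitoneal cyclophosphamide. The schedule was 200 mg/kg on day −3 (day −4 for Cryptococcus) plus 100 mg/kg on day +1. Infection was by tail-vein injection of 0.2 ml suspension: C. albicans 3.0 × 10^4, C. neoformans 9.1 × 10^4, A. fumigatus conidia 8.4 × 10^4 CFU/mouse. Drugs were given subcutaneously once daily for 7 days from 2 h post-infection; controls received saline. Groups had 8–10 mice.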

[3] = system: Cryptococcus neoformans; assay: Antifungal activity against Cryptococcus neoformans ATCC 90112 infected ICR mouse after 9 days; assay type: functional; settings: ATCC 90112, 216 h; how it was run: as §1
[4] = system: Cryptococcus neoformans; assay: Antifungal activity against Cryptococcus neoformans ATCC 90112 infected ICR mouse assessed as delay in mortality of mouse at 0.3 mg/kg after 9 days; assay type: functional, organism-based; design: dose 0.3 mg/kg; how it was run: as §1
[5] = system: Candida albicans; assay: Antifungal activity against Candida albicans TIMM 1623 infected ICR mouse assessed as delay in mortality of mouse at 0.2 mg/kg after 6 days; assay type: functional, organism-based; design: dose 0.2 mg/kg; how it was run: as §1
[6] = system: Cryptococcus neoformans; assay: Antifungal activity against Cryptococcus neoformans ATCC 90112 infected ICR mouse assessed as delay in mortality of mouse at 0.1 mg/kg after 9 days; assay type: functional, organism-based; design: dose 0.1 mg/kg; how it was run: as §1
[7] = system: Candida albicans; assay: Antifungal activity against Candida albicans TIMM 1623 infected ICR mouse assessed as delay in mortality of mouse at 0.01 mg/kg after 6 days; assay type: functional, organism-based; design: dose 0.01 mg/kg; how it was run: as §1

SMILES: C[C@@H](c1ncncc1F)[C@](O)(Cn1cncn1)c1ccc(F)cc1F [VORICONAZOLE]
- MFC [1]: 8 µg/mL (≈ 22.9 µM)
- MIC [1]: 8 µg/mL (≈ 22.9 µM)

SMILES: C[C@@H]1[C@H](O)[C@@H](C)/C=C/C=C/C=C/C=C/C=C/C=C/C=C/[C@H](O[C@@H]2O[C@H](C)[C@@H](O)[C@H](N)[C@@H]2O)C[C@@H]2O[C@](O)(C[C@@H](O)C[C@@H](O)[C@H](O)CC[C@@H](O)C[C@@H](O)CC(=O)O[C@H]1C)C[C@H](O)[C@H]2C(=O)O [AMPHOTERICIN B]
- MFC [1]: 2 µg/mL (≈ 2.16 µM)
- MIC [1]: 2 µg/mL (≈ 2.16 µM)
- Activity [2]: Active
- ED50 [3]: 0.199 mg/kg
- Activity [4]: Active

SMILES: CCCCCOc1ccc(-c2cc(-c3ccc(C(=O)N[C@H]4C[C@@H](O)[C@@H](O)NC(=O)[C@@H]5[C@@H](O)[C@@H](C)CN5C(=O)[C@H]([C@H](O)CC(N)=O)NC(=O)[C@H]([C@H](O)[C@@H](O)c5ccc(O)c(OS(=O)(=O)O)c5)NC(=O)[C@@H]5C[C@@H](O)CN5C(=O)[C@H]([C@@H](C)O)NC4=O)cc3)no2)cc1 [MICAFUNGIN] (X1-[Orn(4R-OH,5R-OH)]T[Hyp][hTyr(3S-OH,4S-OH,3'-OSO3H)][Gln(3R-OH)][Pro(3S-OH,4S-Me)]; lactam 1-C)
- MFC [1]: > 64 µg/mL
- MIC [1]: > 64 µg/mL
- Activity [5]: Active

SMILES: N=C(N)c1ccc(OCCCC2CCN(CCCOc3ccc(C(=N)N)cc3)CC2)cc1
- Activity [6]: Active
- MFC [1]: > 64 µg/mL
- MIC [1]: 0.125 µg/mL (≈ 0.286 µM)
- ED50 [3]: 0.117 mg/kg
- Activity [7]: Active

SMILES: OC(Cn1cncn1)(Cn1cncn1)c1ccc(F)cc1F [FLUCONAZOLE]
- MFC [1]: > 64 µg/mL
- MIC [1]: > 64 µg/mL
